Data set [1] concerns PC-3. In words: Cytotoxicity against human PC3 cells assessed as reduction in cell viability after 72 hrs by resazurin dye based fluorescence analysis. In kind it is functional. Conditions: PC-3, 72 h. The procedure, abridged:
(§1)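 A549 (non-small-cell lung) and PC3 (prostate) human cancer cells from ATCC. Viability was read after 72 h, in triplicate. Runs were either a single 80 μM concentration or a dose-response. Actinomycin D served as the positive control.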

Data set [2] is described as follows: Toxicity in axolotl embryo at 1 uM after 7 days by tail regeneration assay. The note with it: ambystoma mexicanum, 168 h, time 7 day. An outline of the steps: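 Stage 42 embryos manually hatched, anaesthetised with benzocaine, given 2 mm tail amputations, then reared with or without test agent in artificial pond water at 18–19 °C for 7 days postamputation. Imaged at 0 and 7 DPA. Agents dissolved in DMSO, 0.1% final DMSO. Vehicle served as negative control, geldanamycin as positive control.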

Data set [3] has as its target Eukaryotic translation initiation factor 4E-binding protein 1 (Homo sapiens) (UniProt Q13541). In words: Inhibition of 4E-BP1 phosphorylation in human HCT116 cells at 2 uM after 6 hrs by Western blot analysis. The format is cell-based. The note with it: HCT-116. An outline of the steps:
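HCT116 cells were treated 6 h with 2 μM compound or with DMSO as negative control. Lysate was run on SDS-PAGE, blotted to PVDF and probed for phospho-4E-BP1 (Thr37/46, Ser65, Thr70), with chemiluminescent detection.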
For orientation: Immunoblotting shows a protein as a band on a membrane.

For data set [4], the system named is A549. In words: Cytotoxicity against human A549 cells assessed as reduction in cell viability after 72 hrs by resazurin dye based fluorescence analysis. The format is functional. The note with it: A549, 72 h. The procedure, abridged:
as §1

In a further data set the test system is Salmonella enterica. The data set is described as follows: Antibacterial activity against Salmonella enterica ATCC 10708 at <= 133 uM incubated for 16 hrs. The format is functional, organism-based. The note with it: dose microM <=133, time 16.0 hrs. An outline of the steps: (§2)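 Microbial strains from ATCC or NRRL, tested in triplicate with a top concentration of 133 μM. Positive controls were kanamycin and ampicillin (S. aureus, M. luteus, S. enterica, E. coli) and amphotericin B (S. cerevisiae).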

The test system of the next data set is Micrococcus luteus. The data set is described as follows: Antibacterial activity against Micrococcus luteus NRRL B-287 at <= 133 uM incubated for 16 hrs. Conditions: dose microM <=133, time 16.0 hrs. The format is functional, organism-based. The procedure, abridged:
as §2

The subject of the next data set is Escherichia coli. In words: Antibacterial activity against Escherichia coli NRRL B-3708 at <= 133 uM incubated for 16 hrs. In kind it is functional, organism-based. The note with it: dose microM <=133, time 16.0 hrs. An outline of the steps:
as §2

In another data set the test system is Staphylococcus aureus. In words: Antibacterial activity against Staphylococcus aureus ATCC 6538 at <= 133 uM incubated for 16 hrs. The format is functional, organism-based. The note with it: dose microM <=133, time 16.0 hrs. An outline of the steps:
as §2

For the next data set, the system named is Mycolicibacterium aurum. In words: Antibacterial activity against Mycobacterium aurum ATCC 23366 at <= 133 uM incubated for 16 hrs. In kind it is functional, organism-based. The note with it: dose microM <=133, time 16.0 hrs. An outline of the steps: as §2
Data set [5] deals with A549. In words: Cytotoxicity against human A549 cells assessed as reduction in cell viability at 80 uM after 72 hrs by resazurin dye based fluorescence analysis. The format is functional. An outline of the steps:
as §1

The subject of a further data set is Saccharomyces cerevisiae. The data set is described as follows: Antifungal activity against Saccharomyces cerevisiae ATCC 204508 at <= 133 uM after 16 hrs. In kind it is functional, organism-based. Conditions: dose microM <=133, time 16.0 hrs. The procedure, abridged:
as §2

The subject of another data set is Bacillus spizizenii. In words: Antibacterial activity against Bacillus subtilis ATCC 6633 at <= 133 uM incubated for 16 hrs. The note with it: dose microM <=133, time 16.0 hrs. In kind it is functional, organism-based. The procedure, abridged: as §2
Data set [6] concerns PC-3. The data set is described as follows: Cytotoxicity against human PC3 cells assessed as reduction in cell viability at 80 uM after 72 hrs by resazurin dye based fluorescence analysis. The format is functional. The procedure, abridged: as §1

Usually IC50 stands for the concentration at which inhibition is half-maximal.

The source made the active and inactive calls. The rule behind the calls is not given here.

Chain of Eukaryotic translation initiation factor 4E-binding protein 1 (Homo sapiens) (Q13541 whole entry): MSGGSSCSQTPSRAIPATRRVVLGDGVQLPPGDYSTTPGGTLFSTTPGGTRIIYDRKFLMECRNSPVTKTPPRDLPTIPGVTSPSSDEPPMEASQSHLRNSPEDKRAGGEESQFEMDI

As to `C[C@@H]1O[C@@H](O[C@H]2[C@H](O)C[C@H](c3ccc4c(c3O)C(=O)C3=C(C4=O)[C@@]4(O)C(=O)C[C@](C)(O[C@H]5CC[C@H](O[C@H]6C=CC(=O)[C@H](C)O6)[C@H](C)O5)C[C@@]4(O)C=C3)O[C@@H]2C)C=CC1=O` [SAQUAYAMYCINS A], the 50% inhibitory concentration (IC50) with PC-3 [1] and in the data set on A549 [4] was < 500 nM throughout. Moreover, the Activity entry in [2] was “Toxic”. Moreover, the inhibition entry in data set [3] is “Active”.
Regarding `COc1cccc2c1C(=O)c1ccc(/C=C(/C)CC(=O)O)c(O)c1C2=O`, the result in the data set on Salmonella enterica, with Micrococcus luteus, with Escherichia coli, with Staphylococcus aureus, with Mycolicibacterium aurum and in the data set on A549 [5] was inactive. The outcome with Saccharomyces cerevisiae, in the data set on Bacillus spizizenii and in the data set on PC-3 [6] was inactive.
With `COC(=O)C/C(C)=C\c1c(O)cc2c(c1O)C(=O)c1cccc(O)c1C2=O`, the result in the data set on Salmonella enterica, in the data set with Micrococcus luteus, in the data set with Escherichia coli, in the data set on Staphylococcus aureus, in the data set on Mycolicibacterium aurum and in the data set with A549 [5] was inactive. Besides, the outcome with Saccharomyces cerevisiae, in the data set on Bacillus spizizenii and in the data set with PC-3 [6] was inactive.
As to `COc1cccc2c1C(=O)c1ccc(/C=C(\C)CC(=O)O)c(O)c1C2=O`, the outcome in the data set on Salmonella enterica, in the data set with Micrococcus luteus, in the data set with Escherichia coli, with Staphylococcus aureus, in the data set on Mycolicibacterium aurum and in the data set with A549 [5] was inactive. The result in the data set on Saccharomyces cerevisiae, in the data set with Bacillus spizizenii and in the data set on PC-3 [6] was inactive.
`CC(=O)OC(=O)C(O)/C(C)=C\c1c(O)cc2c(c1O)C(=O)c1cccc(O)c1C2=O` (stereo not given): the result in the data set with Salmonella enterica, with Micrococcus luteus, in the data set with Escherichia coli, with Staphylococcus aureus, with Mycolicibacterium aurum and in the data set on A549 [5] was inactive. The outcome with Saccharomyces cerevisiae, in the data set with Bacillus spizizenii and in the data set on PC-3 [6] was inactive.

Values taken from ChEMBL document CHEMBL4811313, “Himalaquinones A-G, Angucyclinone-Derived Metabolites Produced by the Himalayan Isolate Streptomyces sp. PU-MM59” (J Nat Prod, 2021).
